Data from ChEMBL document CHEMBL3297672, “Ingol-type diterpenes from Euphorbia antiquorum with mouse 11β-hydroxysteroid dehydrogenase type 1 inhibition activity” (J Nat Prod, 2014).
The source made the active and inactive calls. The rule behind the calls is not given here.

What was measured:
[1] = biological target: 11-beta-hydroxysteroid dehydrogenase 1 (Homo sapiens) (UniProt P28845); experiment: Inhibition of human 11beta-HSD1 expressed in HEK293 cells assessed as inhibition of [3H]cortisone to [3H]cortisol conversion by SPA; assay type: cell-based
Chain of 11-beta-hydroxysteroid dehydrogenase 1 (Homo sapiens) (P28845 whole entry, looked up): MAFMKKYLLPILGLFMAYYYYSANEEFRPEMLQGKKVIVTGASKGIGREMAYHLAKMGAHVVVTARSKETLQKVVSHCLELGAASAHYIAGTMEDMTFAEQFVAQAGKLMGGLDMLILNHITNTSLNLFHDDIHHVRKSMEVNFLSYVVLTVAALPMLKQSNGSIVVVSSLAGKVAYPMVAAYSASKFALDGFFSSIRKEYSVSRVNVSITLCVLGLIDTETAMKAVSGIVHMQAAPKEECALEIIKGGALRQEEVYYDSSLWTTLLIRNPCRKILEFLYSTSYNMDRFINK
Outline: (§1)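 Scintillation proximity assay against human or mouse 11β-HSD1 enzyme activity, using microsomes containing the enzyme. Glycyrrhetinic acid was the positive control.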

HL-60 = experiment: Cytotoxicity against human HL60 cells; assay type: functional, cell-based
Outline: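 Cytotoxicity against HL-60 cells was read out by the MTT method, following a previously reported protocol.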

A549 = experiment: Cytotoxicity against human A549 cells; assay type: functional, cell-based
[2] = biological target: T1, Tyrosine-protein phosphatase non-receptor type 1 (Homo sapiens, UniProt P18031); experiment: Inhibition of PTP1B (unknown origin)
T1 sequence (P18031 whole entry): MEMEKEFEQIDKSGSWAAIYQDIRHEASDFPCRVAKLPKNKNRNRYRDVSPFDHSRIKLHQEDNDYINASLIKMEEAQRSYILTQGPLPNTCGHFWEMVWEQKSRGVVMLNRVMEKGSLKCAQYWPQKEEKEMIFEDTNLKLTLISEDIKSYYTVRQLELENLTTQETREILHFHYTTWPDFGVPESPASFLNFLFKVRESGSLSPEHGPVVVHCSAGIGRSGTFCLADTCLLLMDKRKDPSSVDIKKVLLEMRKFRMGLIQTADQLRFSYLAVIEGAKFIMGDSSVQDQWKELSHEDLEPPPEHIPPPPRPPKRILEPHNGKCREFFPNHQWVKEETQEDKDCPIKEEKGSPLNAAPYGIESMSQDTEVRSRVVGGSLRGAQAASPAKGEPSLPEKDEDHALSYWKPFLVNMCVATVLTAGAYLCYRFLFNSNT

[3] = biological target: 11-beta-hydroxysteroid dehydrogenase 1 (Mus musculus, UniProt P50172); experiment: Inhibition of mouse 11beta-HSD1 expressed in HEK293 cells assessed as inhibition of [3H]cortisone to [3H]cortisol conversion by SPA; assay type: cell-based; outline: as §1
Chain of 11-beta-hydroxysteroid dehydrogenase 1 (P50172 whole entry): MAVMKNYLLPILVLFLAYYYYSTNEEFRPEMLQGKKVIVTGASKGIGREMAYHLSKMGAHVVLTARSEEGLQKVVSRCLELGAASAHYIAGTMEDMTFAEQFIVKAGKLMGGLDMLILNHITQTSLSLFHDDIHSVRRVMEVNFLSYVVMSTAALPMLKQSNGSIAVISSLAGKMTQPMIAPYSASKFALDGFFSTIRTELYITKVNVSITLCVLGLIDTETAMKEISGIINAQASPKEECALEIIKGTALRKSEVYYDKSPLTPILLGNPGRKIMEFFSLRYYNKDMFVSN

| SMILES | inhibition [1] | IC50 [2] [µM] | IC50 [3] [µM] | IC50 (HL-60) [µM] | IC50 (A549) [µM] |
| --- | --- | --- | --- | --- | --- |
| CO[C@@H]1[C@H]2[C@@H]([C@@H](OC(C)=O)[C@@H](C)C(=O)[C@@]34C[C@H](C)[C@H](OC(C)=O)[C@]3(/C=C(\CO)[C@H]1OC(=O)c1ccccc1)O4)C2(C)C |  | > 10 |  | > 10 | > 10 |
| CC(=O)O[C@H]1[C@@H](C)C[C@@]23O[C@@]12/C=C(\C)[C@@H](O)[C@H](OC(=O)c1ccccc1)[C@H]1[C@@H]([C@@H](O)[C@@H](C)C3=O)C1(C)C | inactive | > 10 |  | > 10 | > 10 |
| CO[C@@H]1[C@H]2[C@@H]([C@@H](OC(C)=O)[C@@H](C)C(=O)[C@@]34C[C@H](C)[C@H](OC(C)=O)[C@]3(/C=C(\C)[C@H]1OC(=O)[C@@]1(C)O[C@@H]1C)O4)C2(C)C |  | > 10 |  | > 10 | > 10 |
| C/C=C(/C)C(=O)O[C@@H]1/C(C)=C/[C@@]23O[C@@]2(C[C@H](C)[C@@H]3OC(C)=O)C(=O)[C@H](C)[C@H](OC(C)=O)[C@@H]2[C@H]([C@H]1OC)C2(C)C | inactive | > 10 |  | > 10 | > 10 |
| C/C=C(/C)C(=O)O[C@@H]1/C(C)=C/[C@@]23O[C@@]2(C[C@H](C)[C@@H]3O)C(=O)[C@H](C)[C@H](O)[C@@H]2[C@H]([C@H]1OC)C2(C)C |  | > 10 |  | > 10 | > 10 |
| CCC(C)C(=O)O[C@@H]1[C@H]2[C@@H]([C@@H](OC(C)=O)[C@@H](C)C(=O)[C@@]34C[C@H](C)[C@H](O)[C@]3(/C=C(\C)[C@H]1OC(C)=O)O4)C2(C)C (some centres not stated) | inactive | > 10 | 6.4 | > 10 | > 10 |
| C/C=C(/C)C(=O)O[C@@H]1/C(C=O)=C/[C@@]23O[C@@]2(C[C@H](C)[C@@H]3OC(C)=O)C(=O)[C@H](C)[C@H](OC(C)=O)[C@@H]2[C@H]([C@H]1OC)C2(C)C |  | > 10 |  | > 10 | > 10 |
| C/C=C(/C)C(=O)O[C@@H]1/C(C)=C/[C@@]23O[C@@]2(C[C@@H](C)[C@H]3O)C(=O)[C@H](C)[C@H](OC(C)=O)[C@@H]2[C@H]([C@H]1OC)C2(C)C | inactive | > 10 |  | > 10 | > 10 |
| CCC(C)C(=O)O[C@@H]1[C@H]2[C@@H]([C@@H](OC(C)=O)[C@@H](C)C(=O)[C@@]34C[C@H](C)[C@H](OC(C)=O)[C@]3(/C=C(\C)[C@H]1O)O4)C2(C)C (some centres not stated) | inactive | > 10 |  | > 10 | > 10 |
| C/C=C(/C)C(=O)O[C@@H]1/C(C)=C/[C@@]23O[C@@]2(C[C@H](C)[C@@H]3O)C(=O)[C@H](C)[C@H](OC(C)=O)[C@@H]2[C@H]([C@H]1OC)C2(C)C | inactive | > 10 |  | > 10 | > 10 |
| CO[C@@H]1[C@H]2[C@@H]([C@@H](O)[C@@H](C)C(=O)[C@@]34C[C@H](C)[C@H](OC(C)=O)[C@]3(/C=C(\C)[C@H]1OC(=O)c1ccccc1)O4)C2(C)C |  | > 10 |  | > 10 | > 10 |

Second part, led by results:

| inhibition [1] | IC50 [2] [µM] | IC50 [3] [µM] | SMILES | IC50 (HL-60) [µM] | IC50 (A549) [µM] |
| --- | --- | --- | --- | --- | --- |
| inactive | > 10 |  | CO[C@@H]1[C@H]2[C@@H]([C@@H](OC(C)=O)[C@@H](C)C(=O)[C@@]34C[C@H](C)[C@H](O)[C@]3(/C=C(\C)[C@H]1OC(=O)c1ccccc1)O4)C2(C)C | > 10 | > 10 |
| inactive | > 10 |  | CO[C@@H]1[C@H]2[C@@H]([C@@H](OC(C)=O)[C@@H](C)C(=O)[C@@]34C[C@H](C)[C@H](OC(C)=O)[C@]3(/C=C(\C)[C@H]1OC(=O)[C@]1(C)O[C@@H]1C)O4)C2(C)C | > 10 | > 10 |
| inactive | > 10 | 12 | C/C=C(/C)C(=O)O[C@@H]1/C(CO)=C/[C@@]23O[C@@]2(C[C@H](C)[C@@H]3OC(C)=O)C(=O)[C@H](C)[C@H](OC(C)=O)[C@@H]2[C@H]([C@H]1OC)C2(C)C | > 10 | > 10 |
| inactive | > 10 |  | CCC(C)C(=O)O[C@@H]1[C@H]2[C@@H]([C@@H](OC(C)=O)[C@@H](C)C(=O)[C@@]34C[C@@H](C)[C@@H](OC(C)=O)[C@]3(/C=C(\C)[C@H]1O)O4)C2(C)C (some centres not stated) | > 10 | > 10 |
| inactive | > 10 | 0.41 | CC(=O)O[C@@H]1[C@@H]2[C@H]([C@@H](OC(=O)c3cccnc3)[C@H](OC(=O)c3ccccc3)/C(C)=C/[C@@]34O[C@@]3(C[C@H](C)[C@@H]4OC(C)=O)C(=O)[C@@H]1C)C2(C)C | > 10 | > 10 |
|  | > 10 |  | C/C=C(/C)C(=O)O[C@@H]1/C(C)=C/[C@@]23O[C@@]2(C[C@@H](C)[C@H]3O)C(=O)[C@H](C)[C@H](O)[C@@H]2[C@H]([C@H]1OC)C2(C)C | > 10 |  |
| inactive | > 10 |  | C/C=C(\C)C(=O)O[C@@H]1/C(C)=C/[C@@]23O[C@@]2(C[C@H](C)[C@@H]3OC(C)=O)C(=O)[C@H](C)[C@H](OC(C)=O)[C@@H]2[C@H]([C@H]1OC(C)=O)C2(C)C | > 10 | > 10 |
| inactive | > 10 |  | C=C(C(=O)O[C@@H]1/C(C)=C/[C@@]23O[C@@]2(C[C@H](C)[C@@H]3OC(C)=O)C(=O)[C@H](C)[C@H](OC(C)=O)[C@@H]2[C@H]([C@H]1OC)C2(C)C)C(C)O (some centres not stated) | > 10 | > 10 |
